Emax, EC50 and Activity data for ten molecules are collected here from ChEMBL document CHEMBL1811848 (Bioorg Med Chem Lett, 2011).

SMILES strings stand for the structures. Calls of active or inactive are those of the source. The calls are words filed in the database; no cut-off is given here.

The target of experiment [1] is T1, Peroxisome proliferator-activated receptor alpha (Homo sapiens) (UniProt Q07869).
T1 sequence (whole entry): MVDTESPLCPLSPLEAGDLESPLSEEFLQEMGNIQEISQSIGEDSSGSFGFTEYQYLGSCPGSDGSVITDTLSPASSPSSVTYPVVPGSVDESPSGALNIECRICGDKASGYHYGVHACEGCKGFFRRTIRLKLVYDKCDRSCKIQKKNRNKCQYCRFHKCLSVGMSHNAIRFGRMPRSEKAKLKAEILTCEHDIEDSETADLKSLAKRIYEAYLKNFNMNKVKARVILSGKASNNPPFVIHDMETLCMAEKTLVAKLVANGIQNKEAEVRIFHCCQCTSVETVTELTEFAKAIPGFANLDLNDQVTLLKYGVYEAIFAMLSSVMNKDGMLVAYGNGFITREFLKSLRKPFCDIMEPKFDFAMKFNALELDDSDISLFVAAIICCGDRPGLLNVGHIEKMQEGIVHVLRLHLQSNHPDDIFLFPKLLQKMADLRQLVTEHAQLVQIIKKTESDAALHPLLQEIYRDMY
The experiment is described as follows: Transactivation of human PPARalpha expressed in human HepG2 cells co-transfected with PPRE3-TK-Luc by luciferase reporter gene assay relative to WY14643. It is filed as cell-based. In outline: (§1)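 Same HepG2 hPPARα or hPPARγ / PPRE3-TK-luc luciferase transactivation assay. Efficacy expressed as percent of maximal response, normalized to 100% for the reference agonist: WY-14643 for α, rosiglitazone for γ.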
For orientation: In a reporter assay the amount or activity of a reporter protein is the signal.

Experiment [2] concerns the target T2, Peroxisome proliferator-activated receptor gamma (Homo sapiens, UniProt P37231).
T2 sequence (P37231 whole entry): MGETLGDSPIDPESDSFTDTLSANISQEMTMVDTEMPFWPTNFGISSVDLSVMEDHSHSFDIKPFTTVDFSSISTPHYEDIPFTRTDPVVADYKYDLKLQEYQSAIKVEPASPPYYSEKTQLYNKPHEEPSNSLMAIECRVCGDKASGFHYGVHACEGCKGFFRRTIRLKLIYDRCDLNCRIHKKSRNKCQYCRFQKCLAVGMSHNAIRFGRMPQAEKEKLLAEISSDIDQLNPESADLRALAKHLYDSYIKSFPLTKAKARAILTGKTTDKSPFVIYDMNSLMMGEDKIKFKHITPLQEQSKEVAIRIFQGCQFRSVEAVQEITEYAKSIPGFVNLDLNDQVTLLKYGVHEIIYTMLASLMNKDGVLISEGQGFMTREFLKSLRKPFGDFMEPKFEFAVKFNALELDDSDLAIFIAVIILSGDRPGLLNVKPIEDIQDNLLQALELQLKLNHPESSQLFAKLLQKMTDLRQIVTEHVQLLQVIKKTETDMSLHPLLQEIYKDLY
The experiment in a line: Transactivation of human PPARgamma expressed in human HepG2 cells co-transfected with PPRE3-TK-Luc by luciferase reporter gene assay. It is filed as cell-based. In outline: (§2)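 HepG2 cells transfected with pSG5 vector carrying hPPARα, hPPARγ or hPPARδ cDNA, co-transfected with PPRE3-TK-luc. Firefly luciferase activity measured with a commercial kit. β-galactosidase activity read on an ELISA reader. Controls: WY14643 (α), rosiglitazone (γ), GW501516 (δ).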

Experiment [3] has as its target T3, Peroxisome proliferator-activated receptor gamma (Homo sapiens) (UniProt P37231).
T3 sequence (whole entry): T2 sequence (P37231 whole entry)
The experiment in a line: Transactivation of human PPARgamma expressed in human HepG2 cells co-transfected with PPRE3-TK-Luc by luciferase reporter gene assay relative to Rosiglitazone. It is filed as cell-based. In outline: as §1

In experiment [4] the target is T4, Peroxisome proliferator-activated receptor delta (Homo sapiens) (UniProt Q03181).
T4 sequence (whole entry): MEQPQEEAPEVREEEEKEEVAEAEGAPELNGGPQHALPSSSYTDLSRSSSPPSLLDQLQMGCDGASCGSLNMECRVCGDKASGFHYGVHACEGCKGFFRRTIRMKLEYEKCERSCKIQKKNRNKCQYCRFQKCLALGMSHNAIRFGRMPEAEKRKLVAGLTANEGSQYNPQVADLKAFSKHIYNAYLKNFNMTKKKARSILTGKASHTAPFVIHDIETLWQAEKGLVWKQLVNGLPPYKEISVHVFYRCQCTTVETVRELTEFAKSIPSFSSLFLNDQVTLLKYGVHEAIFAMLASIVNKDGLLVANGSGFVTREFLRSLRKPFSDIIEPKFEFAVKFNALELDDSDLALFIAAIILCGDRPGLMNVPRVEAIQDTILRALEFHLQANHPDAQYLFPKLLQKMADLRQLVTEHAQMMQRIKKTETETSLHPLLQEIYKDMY
The experiment in a line: Transactivation of human PPARdelta expressed in human HepG2 cells co-transfected with PPRE3-TK-Luc by luciferase reporter gene assay. It is filed as cell-based. In outline:
as §2

For experiment [5], the system named is Mus musculus. The experiment in a line: Reduction in serum triglyceride level in Swiss albino mouse at 10 mg/kg, po administered for 6 days relative to control. It is filed as functional. The arrangement: scale not given: the % may be the effect or the level left. In outline: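 Male Swiss albino mice aged 6–8 weeks were given 10 mg/kg/day orally for 6 days. Serum triglyceride was expressed as % change versus vehicle controls, mean of n = 6.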

The target of experiment [6] is T5, Peroxisome proliferator-activated receptor alpha (Homo sapiens, UniProt Q07869).
T5 sequence (Q07869 whole entry): T1 sequence (whole entry)
The experiment is described as follows: Transactivation of human PPARalpha expressed in human HepG2 cells co-transfected with PPRE3-TK-Luc by luciferase reporter gene assay. The format is cell-based.

Experiment [7] concerns Mus musculus. The experiment is described as follows: Antihyperglycemic activity in db/db mouse assessed as reduction in glucose level at 3 mg/kg/day, po administered for 6 days relative to control. The format is functional. The arrangement: scale not given: the % may be the effect or the level left. In outline:
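Male db/db mice aged 6–8 weeks were dosed orally once daily for 6 days. Plasma glucose was then measured and expressed as % change versus vehicle-treated controls.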

Usually EC50 stands for the concentration that produces a half-maximal response. With `CCO[C@@H](Cc1ccc(OCc2nc(-c3sccc3C)oc2C)cc1)C(=O)O`, the Emax in experiment [1] was 106%; in experiment [3], 88%. In experiment [2], this molecule registered an EC50 of 0.0003 nM. For the same molecule, in experiment [4], the result was inactive. Besides, the Activity in the experiment on Mus musculus [5] came to 72%.

With `CCO[C@@H](Cc1ccc(OCc2nc(-c3cccs3)oc2C)cc1)C(=O)O`, the results for the EC50 in experiment [6] and in experiment [2] were 0.026 nM and 0.0015 nM, respectively. Moreover, the figures for the Emax in experiment [1] and in experiment [3] were 134% and 107%, respectively. Also, in experiment [4], the result was inactive. This molecule displayed an Activity in the experiment with Mus musculus [5] of 72%.

Consider `CCO[C@@H](Cc1ccc(OCCc2nc(-c3sccc3C)oc2C)cc1)C(=O)O`, for which the Emax in experiment [1] was determined as 96%; in experiment [3], 192%. The molecule further yielded a concentration giving a half-maximal response (EC50) in experiment [2] of 0.0001 nM. The outcome in experiment [4] was inactive. For the same molecule, the Activity in the experiment on Mus musculus [5] worked out at 67%.

On to `CCO[C@@H](Cc1ccc(OCCc2nc(-c3cccs3)oc2C)cc1)C(=O)O`, for which the concentration for a half-maximal effect (EC50) came out at 0.1 nM in experiment [6] and 0.05 nM in experiment [2]. For the same molecule, the Emax in experiment [1] came to 126%; in experiment [3], 104%. Also, the outcome in experiment [4] was inactive. Besides, the Activity with Mus musculus [5] is on record as 78%.

Regarding `CCO[C@@H](Cc1ccc(OCCc2nc(-c3ccc(-c4ccccc4)s3)oc2C)cc1)C(=O)O`, the results for the half-maximal effective concentration (EC50) in experiment [6] and in experiment [2] were 22 nM and 4.5 nM, respectively. The outcome in experiment [4] was inactive. In the experiment on Mus musculus [5], the Activity is 62%.

On to `CCO[C@@H](Cc1ccc(OCc2nc(-c3ccc(-c4ccccc4)s3)oc2C)cc1)C(=O)O`, for which the half-maximal effective concentration (EC50) was determined as 20 nM in experiment [6] and 3 nM in experiment [2]. Moreover, the Emax in experiment [1] amounted to 93%; in experiment [3], 104%. Moreover, in experiment [4], the result was inactive. This molecule had an Activity in the experiment with Mus musculus [5] of 57%.

As for `CCO[C@@H](Cc1ccc(OCc2nc(-c3ccsc3)oc2C)cc1)C(=O)O`, the EC50 worked out at 3 nM in experiment [6] and 2.7 nM in experiment [2]. In addition, the Emax was found to be 147% in experiment [1] and 99% in experiment [3]. In experiment [4], the result was inactive. This molecule had an Activity in the experiment with Mus musculus [5] of 70%.

As to `CCO[C@@H](Cc1ccc(OCCc2ccc(OS(C)(=O)=O)cc2)cc1)C(=O)O` [TESAGLITAZAR], the Activity in the experiment with Mus musculus [7] is listed as 55%.

As to `CCO[C@@H](Cc1ccc(OCc2nc(-c3ccc(C)s3)oc2C)cc1)C(=O)O`, the Emax was 151% in experiment [1] and 120% in experiment [3]. This molecule also had a 50% effective concentration (EC50) in experiment [2] of 0.0002 nM. In addition, the outcome in experiment [4] was inactive. Moreover, the Activity is 69% in the experiment with Mus musculus [5] and 67% with Mus musculus [7].

Take `CCO[C@@H](Cc1ccc(OCCc2nc(-c3ccsc3)oc2C)cc1)C(=O)O`: the EC50 is 1.9 nM in experiment [6] and 0.6 nM in experiment [2]. Further, the values for the Emax in experiment [1] and in experiment [3] were 114% and 87%, respectively. Also, the result in experiment [4] was inactive. Further, the Activity in the experiment with Mus musculus [5] was 62%.
